The results in this text go back to ChEMBL document CHEMBL1155438, “Design and syntheses of permethyl ningalin B analogues: potent multidrug resistance (MDR) reversal agents of cancer cells” (J Med Chem, 2010).

Series [1] can be described thus: Cytotoxicity against wild type human LCC-6 cells after 3 days by MTS assay. Type of series: cell-based. Particulars: LCC-6, 72 h. Background: Tetrazolium assays rely on reduction of a dye to a coloured formazan, in cell work by metabolically active cells.
The nature of series [2]: Cytotoxicity against multidrug-resistant human LCC-6 cells after 3 days by MTS assay. As to conditions: LCC-6, 72 h. Type of series: cell-based.
Series [3] deals with L929. Briefly: Cytotoxicity against mouse L929 cells after 3 days by MTS assay. It is filed as cell-based. Particulars: L929, 72 h.
Series [4] deals with T1, ATP-dependent translocase ABCB1 (Homo sapiens, UniProt P08183). Briefly: Inhibition of P-gp-mediated paclitaxel-resistance in P-glycoprotein-expressing human LCC-6 cells assessed as fold decrease in paclitaxel IC50 for cytotoxic activity at 1 uM after 5 days by MTS assay relative to control. It is filed as cell-based. As to conditions: lcc-6, 120 h. Summed up: (§1)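 ABCB1-transfected LCC6MDR cells (6000 per well) given serial paclitaxel, doxorubicin or vincristine with or without 1 μM modulator for 5 days at 37 °C. MTS/PMS added for 2 h, absorbance 490 nm. IC50 from dose-response curves. RF = IC50 without modulator / IC50 with modulator; mean ± SEM.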

The test system of series [5] is LCC-6. The series is described as follows: Increase in doxorubicin concentration in wild type human LCC-6 cells at 3 uM after 150 mins by spectrofluorimetry. It is filed as functional, cell-based. Summed up: (§2)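 Cells (1 × 10⁶ LCC6 or LCC6MDR) incubated with 20 μM doxorubicin plus modulator for 150 min at 37 °C; 0.4% DMSO as negative control. Cells washed in cold PBS pH 7.4 and lysed in 0.75 M HCl/0.2% Triton X-100 in isopropanol. Supernatant doxorubicin fluorescence read at ex 460/em 610 nm. Duplicate, repeated twice; mean ± SEM.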

For series [6], the target named is T1, ATP-dependent translocase ABCB1. The series is described as follows: Inhibition of P-gp-mediated doxorubicin-resistance in P-glycoprotein-expressing human LCC-6 cells assessed as fractional inhibitory concentration index at 0.5 uM after 5 days by MTS assay in presence of 1-(3,4,5-Trimethoxybenzyl)-3,4-bis(3,4-dimethoxyphenyl)-1H-pyrrole-2,5-dion. It is filed as cell-based. As to conditions: lcc-6, 120 h. The gist of the method:
(§3)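 LCC6MDR cells (6000 per well) given two modulators at 0.5 μM each, with serial paclitaxel, doxorubicin or vincristine, for 5 days at 37 °C. IC50 by MTS absorbance at 490 nm. FIC values come from IC50 relative to each modulator alone at 1 μM, and FICI is the sum (modified Chou–Talalay). Synergy: FICI ≤0.5; additive: 0.5–4; antagonism: >4.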

For series [7] the target is unchanged. Briefly: Inhibition of P-gp-mediated vincristine-resistance in P-glycoprotein-expressing human LCC-6 cells assessed as fractional inhibitory concentration index at 0.5 uM after 5 days by MTS assay in presence of 1-(3,4,5-Trimethoxybenzyl)-3,4-bis(3,4-dimethoxyphenyl)-1H-pyrrole-2,5-dione. Type of series: cell-based. As to conditions: lcc-6, 120 h. The gist of the method:
as §3

For series [8] the target is unchanged. Briefly: Inhibition of P-gp-mediated doxorubicin-resistance in P-glycoprotein-expressing human LCC-6 cells assessed as increase in intracellular doxorubicin accumulation at 3 uM after 150 mins by spectrofluorimetry relative to control. It is filed as cell-based. Particulars: lcc-6, 2.5 h. The gist of the method:
as §2

A short description of series [9]: Noncompetitive inhibition of P-gp-mediated doxorubicin transport in multidrug-resistant human LCC-6 cells after 150 mins by dixon plot analysis. Type of series: cell-based. Summed up: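 LCC6MDR cells (1 × 10⁶) incubated with doxorubicin at 1.5, 4.4, 13.3 or 40 μM and modulator at 0, 0.5, 1 or 2 μM for 150 min at 37 °C. Lysis and fluorescence done as in the accumulation assay. Ki taken from a Dixon plot of reciprocal retention rate vs modulator concentration. Slope replot vs 1/[doxorubicin] used to assign mechanism. Two to four experiments.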

The target in series [10] is T1, ATP-dependent translocase ABCB1. Briefly: Inhibition of P-gp-mediated paclitaxel-resistance in P-glycoprotein-expressing human LCC-6 cells assessed as fractional inhibitory concentration index at 0.5 uM after 5 days by MTS assay in presence of 1-(3,4,5-Trimethoxybenzyl)-3,4-bis(3,4-dimethoxyphenyl)-1H-pyrrole-2,5-dione. Particulars: lcc-6, 120 h. It is filed as cell-based. The gist of the method:
as §3

Series [11] shares this target. Briefly: Inhibition of P-gp-mediated doxorubicin-resistance in P-glycoprotein-expressing human LCC-6 cells assessed as increase in intracellular doxorubicin accumulation at 8 to 16 uM after 150 mins by spectrofluorimetry. It is filed as cell-based. Particulars: lcc-6, 2.5 h. Summed up:
as §2

For series [12] the target is unchanged. The series is described as follows: Inhibition of P-gp-mediated paclitaxel-resistance in P-glycoprotein-expressing human LCC-6 cells assessed as fractional inhibitory concentration index at 0.5 uM after 5 days by fraction affected plot assay in presence of 1-(3,4,5-Trimethoxybenzyl)-3,4-bis(3,4-dimethoxyphenyl)-1H-pyrrole-2,5-dione. It is filed as cell-based. As to conditions: lcc-6, 120 h.

For series [13] the target is unchanged. Briefly: Inhibition of P-gp-mediated doxorubicin-resistance in P-glycoprotein-expressing human LCC-6 cells assessed as increase in intracellular doxorubicin accumulation at 0.25 to 3 uM after 150 mins by spectrofluorimetry. It is filed as cell-based. As to conditions: lcc-6, 2.5 h. Summed up:
as §2

For series [14] the target is unchanged. Briefly: Inhibition of P-gp-mediated vincristine-resistance in P-glycoprotein-expressing human LCC-6 cells assessed as fold decrease in vincristine IC50 for cytotoxic activity at 1 uM after 5 days by MTS assay. As to conditions: lcc-6, 120 h. It is filed as cell-based. The gist of the method:
as §1

Series [15] shares this target. The series is described as follows: Inhibition of P-gp-mediated doxorubicin-resistance in P-glycoprotein-expressing human LCC-6 cells assessed as fold decrease in doxorubicin IC50 for cytotoxic activity at 1 uM after 5 days by MTS assay. It is filed as cell-based. Particulars: lcc-6, 120 h. The gist of the method:
as §1

The source made the active and inactive calls. No cut-off for these calls is given here.

T1 sequence (P08183 whole entry): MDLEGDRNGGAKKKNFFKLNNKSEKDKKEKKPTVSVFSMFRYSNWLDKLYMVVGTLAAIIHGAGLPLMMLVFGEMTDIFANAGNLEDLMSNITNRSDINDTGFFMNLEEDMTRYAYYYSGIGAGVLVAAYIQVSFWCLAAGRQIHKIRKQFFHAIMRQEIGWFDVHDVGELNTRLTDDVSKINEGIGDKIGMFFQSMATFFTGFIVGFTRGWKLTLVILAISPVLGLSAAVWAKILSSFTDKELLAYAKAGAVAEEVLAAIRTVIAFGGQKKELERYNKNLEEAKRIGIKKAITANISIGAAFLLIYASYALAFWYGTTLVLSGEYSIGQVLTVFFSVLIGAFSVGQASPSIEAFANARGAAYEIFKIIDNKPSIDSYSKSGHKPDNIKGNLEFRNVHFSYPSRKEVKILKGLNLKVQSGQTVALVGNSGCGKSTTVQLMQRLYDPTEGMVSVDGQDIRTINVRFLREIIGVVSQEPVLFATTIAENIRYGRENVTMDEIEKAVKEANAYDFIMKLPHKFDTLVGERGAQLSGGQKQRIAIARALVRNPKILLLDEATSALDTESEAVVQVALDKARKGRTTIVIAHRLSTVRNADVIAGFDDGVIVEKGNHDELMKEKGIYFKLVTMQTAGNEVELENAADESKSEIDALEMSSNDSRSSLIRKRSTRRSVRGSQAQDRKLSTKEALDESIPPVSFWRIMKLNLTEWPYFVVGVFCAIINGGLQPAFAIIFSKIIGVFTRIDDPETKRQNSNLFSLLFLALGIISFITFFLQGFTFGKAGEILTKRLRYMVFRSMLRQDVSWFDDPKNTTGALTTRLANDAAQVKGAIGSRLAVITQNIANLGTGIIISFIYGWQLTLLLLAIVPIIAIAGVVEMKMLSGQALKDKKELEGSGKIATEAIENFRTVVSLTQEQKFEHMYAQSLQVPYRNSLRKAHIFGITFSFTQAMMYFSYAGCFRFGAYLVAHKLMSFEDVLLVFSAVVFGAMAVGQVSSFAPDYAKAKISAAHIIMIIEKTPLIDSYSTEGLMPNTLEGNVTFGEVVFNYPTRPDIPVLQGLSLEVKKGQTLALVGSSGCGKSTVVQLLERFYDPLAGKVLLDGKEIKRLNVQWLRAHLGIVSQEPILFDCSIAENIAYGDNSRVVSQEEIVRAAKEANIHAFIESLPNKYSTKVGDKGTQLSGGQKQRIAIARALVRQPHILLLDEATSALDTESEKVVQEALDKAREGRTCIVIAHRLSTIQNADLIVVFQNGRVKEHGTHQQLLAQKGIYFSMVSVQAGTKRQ

As to `COc1ccc(CN2C(=O)C(c3ccc(OC)c(OC)c3)=C(c3ccc(OC)c(OC)c3)C2=O)cc1`, the IC50 in [1], in series [2] and in [3] was above 100 µM in each case. In series [4], the “fold change (FC)” value is 9.3.
As for `COc1ccc(C2=C(c3ccc(OC)c(OC)c3)C(=O)N(C/C=C/c3cc(OC)c(OC)c(OC)c3)C2=O)cc1OC`, the IC50 in series [1], in series [2] and in [3] was above 100 µM throughout. Also, the “fold change (FC)” value in series [4] is on record as 6.2.
As for `COc1ccc(C2=C(c3ccc(OC)c(OC)c3)C(=O)N(CCCN3C(=O)C(c4ccc(OC)c(OC)c4)=C(c4ccc(OC)c(OC)c4)C3=O)C2=O)cc1OC`, the concentration for half-maximal inhibition (IC50) in series [1], in series [2] and in series [3] was above 100 µM in each case. Besides, in series [4], the “fold change (FC)” value is reported as 5.2.
Consider `COc1ccc(-c2cn(Cc3cc(OC)c(OC)c(OC)c3)c(OCc3cc(OC)c(OC)c(OC)c3)c2-c2ccc(OC)c(OC)c2)cc1OC`, for which the IC50 in series [1], in series [2] and in series [3] was above 100 µM in each case. In addition, in series [4], the “fold change (FC)” value is listed as 1.6.
In the case of `COc1ccc(C2=C(c3ccc(OC)c(OC)c3)C(=O)N(CCO)C2=O)cc1OC`, the results for the IC50 in series [2] and in [3] were 84 µM and above 100 µM, respectively. In addition, the “fold change (FC)” value in [4] was 1.8.
With `COc1ccc(CCN2C(=O)C(c3ccc(OC)c(OC)c3)=C(c3ccc(OC)c(OC)c3)C2=O)cc1OC`, the IC50 in series [1], in series [2] and in series [3] was above 100 µM in each case. In series [4], the “fold change (FC)” value amounted to 6.9.
For the compound `COc1ccc(C2=C(c3ccc(OC)c(OC)c3)C(=O)N(CCc3cc(OC)c(OC)c(OC)c3)C2=O)cc1OC`, the half-inhibitory concentration (IC50) in series [1], in [2] and in series [3] was above 100 µM in each case. Moreover, the “fold change (FC)” value in [4] was 4.5.
As for `COc1ccc(C2=C(c3ccc(OC)c(OC)c3)C(=O)N(CCc3ccccc3)C2=O)cc1OC`, the IC50 in series [2] and in [3] was above 100 µM in each case. The “fold change (FC)” value in series [4] is 3.6.
As to `COc1ccc(C2=C(c3ccc(OC)c(OC)c3)C(=S)N(CCc3cc(OC)c(OC)c(OC)c3)C2=O)cc1OC`, the “fold change (FC)” value in [4] was found to be 2.8.
Take `COc1ccc(C2=C(c3ccc(OC)c(OC)c3)C(=S)N(Cc3ccccc3)C2=O)cc1OC`: the IC50 in series [2] and in series [3] was above 100 µM in each case. The “fold change (FC)” value in [4] was 3.4.
Consider `COc1ccc(C(=O)CN2C(=O)C(c3ccc(OC)c(OC)c3)=C(c3ccc(OC)c(OC)c3)C2=O)cc1`, for which the result in series [5] was inactive. For the same compound, the “fractional inhibitory concentration index (FICI)” value was 1.26 in series [6], 0.89 in series [7], 0.42 in [10] and 0.42 in series [12]. Besides, the “fold change (FC)” value in series [8] was 2.1; in series [14] it was 9.3; in series [15], 5.2; in series [4] it was 9.9. In addition, the half-inhibitory concentration (IC50) in series [1] was above 100 µM; in series [2], 90 µM; in [3], above 100 µM. Moreover, in [9], the Ki stood at 5.4 µM. Further, the Activity entry in [11] is listed as “Not Active”; in series [13] it was “Active”.
In the case of `COc1ccc(C2=C(c3ccc(OC)c(OC)c3)C(=O)N(CCN3C(=O)C(c4ccc(OC)c(OC)c4)=C(c4ccc(OC)c(OC)c4)C3=O)C2=O)cc1OC`, the IC50 in series [2] and in series [3] was above 100 µM in each case. In addition, in [4], the “fold change (FC)” value came out at 1.4.
Consider `COc1ccc(CCN2C(=O)C(c3ccc(OC)c(OC)c3)=C(c3ccc(OC)c(OC)c3)C2=O)cc1`, for which the figures for the IC50 in series [1], in [2] and in series [3] were 32.5 µM, 18 µM and 21.6 µM, respectively. The “fractional inhibitory concentration index (FICI)” value in series [10] and in [12] was 1.61 each time. The “fold change (FC)” value in [4] is recorded as 10.7.
As for `COc1ccc(C2=C(c3ccc(OC)c(OC)c3)C(=O)N(Cc3cc(OC)c(OC)c(OC)c3)C2=O)cc1OC`, the result in [5] was inactive. The “fold change (FC)” value amounted to 3 in [8], 14.6 in series [14], 9.5 in series [15] and 18.2 in series [4]. In addition, the half-maximal inhibitory concentration (IC50) in series [1], in series [2] and in [3] was above 100 µM in each case. The Ki in [9] was found to be 5.5 µM. Also, the Activity result is “Not Active” in series [11] and “Active” in series [13].
As to `COc1ccc(C2=C(c3ccc(OC)c(OC)c3)C(=O)N(Cc3ccccc3)C2=O)cc1OC`, in series [4], the “fold change (FC)” value is 7.9.
Take `COc1ccc(C(=O)CN2C(=O)C(c3ccc(OC)c(OC)c3)=C(c3ccc(OC)c(OC)c3)C2=O)cc1OC`: the IC50 in series [1], in series [2] and in series [3] was above 100 µM each time. Further, the “fractional inhibitory concentration index (FICI)” value in series [10] and in series [12] was 2.05 each time. In series [4], the “fold change (FC)” value was 8.2.
Regarding `C/C=C/C[C@@H](C)C(=O)[C@H]1C(=O)N[C@@H](C(C)C)C(=O)N(C)CC(=O)N(C)[C@@H](CC(C)C)C(=O)N[C@@H](C(C)C)C(=O)N(C)[C@@H](CC(C)C)C(=O)N[C@@H](C)C(=O)N[C@H](C)C(=O)N(C)[C@@H](CC(C)C)C(=O)N(C)[C@@H](CC(C)C)C(=O)N(C)[C@@H](C(C)C)C(=O)N1C` [VALSPODAR], the “fold change (FC)” value in series [4] is given as 101.8.
As to `COc1ccc(CN2C(=O)C(c3ccc(OC)c(OC)c3)=C(c3ccc(OC)c(OC)c3)C2=O)cc1OC`, the IC50 in series [1], in series [2] and in [3] was above 100 µM throughout. Moreover, the “fractional inhibitory concentration index (FICI)” value in [10] and in [12] was 2.21 each time. Moreover, in series [4], the “fold change (FC)” value stood at 12.4.
In the case of `COc1ccc(C2=C(c3ccc(OC)c(OC)c3)C(=O)N(CN3C(=O)C(c4ccc(OC)c(OC)c4)=C(c4ccc(OC)c(OC)c4)C3=O)C2=O)cc1OC`, the half-inhibitory concentration (IC50) in series [1], in [2] and in series [3] was above 100 µM each time. The “fold change (FC)” value in series [4] amounted to 8.
As for `COc1ccc(C2=C(c3ccc(OC)c(OC)c3)C(=O)N(CCCc3cc(OC)c(OC)c(OC)c3)C2=O)cc1OC`, the half-maximal inhibitory concentration (IC50) in [1], in series [2] and in series [3] was above 100 µM throughout. In [4], the “fold change (FC)” value came out at 4.7.
Take `COc1ccc(C2=C(c3ccc(OC)c(OC)c3)C(=O)N(CC(=O)c3ccccc3)C2=O)cc1OC`: the IC50 in [2] and in series [3] was above 100 µM throughout. Moreover, in series [4], the “fold change (FC)” value is reported as 3.9.

As a reminder, the IC50 is the point on the concentration scale where inhibition reaches its midpoint. A low value points to higher potency. As usually defined, the Ki is a measure of affinity in units of concentration, obtained from inhibition or displacement.
